# Experimental data published in ChEMBL document CHEMBL1152630, “Synthesis and evaluation of benzo[b]thiophene derivatives as inhibitors of alkaline phosphatases” (Bioorg Med Chem, 2009).
# What was measured:
# [1] = organism: Sus scrofa; experiment: Inhibition of porcine kidney tissue non-specific alkaline phosphatase assessed as residual enzyme activity at 0.4 mM in presence of 4% DMSO at pH 10.4 at 37 degC relative to untreated control
# [2] = target: Intestinal-type alkaline phosphatase (Bos taurus) (UniProt P19111); experiment: Inhibition of bovine intestinal alkaline phosphatase assessed as residual enzyme activity at 0.1 mM in presence of 1% DMSO at pH 10.4 at 37 degC relative to untreated control
# Sequence of Intestinal-type alkaline phosphatase (Bos taurus) (P19111 20-506 limits assumed): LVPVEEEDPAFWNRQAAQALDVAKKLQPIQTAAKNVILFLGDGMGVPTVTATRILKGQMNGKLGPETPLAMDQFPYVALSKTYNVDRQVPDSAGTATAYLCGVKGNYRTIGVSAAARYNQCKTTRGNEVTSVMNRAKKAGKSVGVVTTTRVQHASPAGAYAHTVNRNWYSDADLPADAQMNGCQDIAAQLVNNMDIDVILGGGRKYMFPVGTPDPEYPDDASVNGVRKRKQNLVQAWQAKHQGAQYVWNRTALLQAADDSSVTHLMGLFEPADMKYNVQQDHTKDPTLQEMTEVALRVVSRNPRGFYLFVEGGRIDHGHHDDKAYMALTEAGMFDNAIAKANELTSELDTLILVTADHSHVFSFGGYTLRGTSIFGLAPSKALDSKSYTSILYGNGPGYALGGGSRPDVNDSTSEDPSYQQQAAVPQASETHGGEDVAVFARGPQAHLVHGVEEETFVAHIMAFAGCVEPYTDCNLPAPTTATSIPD
# In short: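 Screening in 25 mM piperazine, 25 mM glycylglycine, 5 mM MgCl2, 5 µM ZnCl2, pH 10.4, 37 °C. BIAP (0.1–0.3 µg/mL) preincubated 10 min with 0.1 mM compound (final DMSO 1% v/v), no substrate. Reaction started with 0.05 mM pNPP; read at 420 nm (ε 18.6 cm⁻¹ mM⁻¹). Activity given relative to inhibitor-free control; sample-to-sample error 5%.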
SMILES,Activity [1] [%],Activity [2] [%]
N#Cc1c(-c2ccc(C(F)(F)F)cc2)sc2ccccc12,97,96
N#Cc1ccccc1-c1sc2ccccc2c1Oc1ccc(F)cc1,85,66
N#Cc1ccc(Oc2c(-c3ccccc3C#N)sc3ccccc23)cc1,97,82
O=C(c1ccccc1)c1csc2ccccc12,80,43
FC(F)(F)COc1cc2ccccc2s1,100,116
N#Cc1ccc(-c2sc3ccccc3c2C=O)cc1,105,92
COc1ccc(Oc2csc3ccccc23)cc1,82,96
[O-][s+]1cc(Oc2ccccc2)c2ccccc21 (centres undefined),104,102
COc1cc(Oc2c[s+]([O-])c3ccccc23)cc(OC)c1OC (centres undefined),101,127
[O-][s+]1cc(Oc2ccc(F)cc2)c2ccccc21 (centres undefined),79,109
O=Cc1c(-c2cccnc2)sc2ccccc12,93,119
COc1ccc(C(=O)c2csc3ccccc23)cc1,96,40
CN1CCN(c2csc3ccccc23)CC1,97,107
Ic1cc2ccccc2s1,54,41
N#Cc1ccc(Oc2c[s+]([O-])c3ccccc23)cc1 (centres undefined),67,106
CN1CCN(c2c[s+]([O-])c3ccccc23)CC1 (centres undefined),95,102
COc1c(-c2ccc3ccccc3c2)sc2ccccc12,–,102
N#Cc1cc2ccccc2s1,105,103
COc1c(-c2ccccn2)sc2ccccc12,90,99
NCc1c(-c2ccccc2)sc2ccccc12,76,148
COc1ccc(-c2csc3ccccc23)cc1,–,100
COc1cc(Oc2csc3ccccc23)cc(OC)c1OC,101,129
COc1cccc(C(=O)c2c(-c3ccccc3[N+](=O)[O-])sc3ccccc23)c1,96,98
Clc1ccc(Oc2csc3ccccc23)cc1,94,107
N#Cc1ccccc1-c1sc2ccccc2c1Oc1ccccc1,91,110

SMILES,Activity [1] [%],Activity [2] [%]
COc1ccc(-c2cc3ccccc3s2)c([N+](=O)[O-])c1,96,99
c1ccc2c(N3CCOCC3)csc2c1,99,108
[O-][s+]1cc(N2CCOCC2)c2ccccc21 (centres undefined),111,97
[O-][s+]1cc(Br)c2ccccc21 (centres undefined),100,105
N#Cc1c(-c2ccccc2)sc2ccccc12,–,76
CC(C)(C)c1ccc(Oc2csc3ccccc23)cc1,100,113
N#Cc1c(-c2cccnc2)sc2ccccc12,–,106
COc1c(-c2ccccc2)sc2ccccc12,87,80
Clc1cccc(-c2cc3ccccc3s2)c1,96,95
O=Cc1c(-c2ccccc2Cl)sc2ccccc12,97,63
COc1ccc(-c2sc3ccccc3c2CN)c(OC)c1OC,94,142
COc1ccc(C(=O)c2c(-c3ccc(OC)cc3[N+](=O)[O-])sc3ccccc23)cc1,100,95
O=[N+]([O-])c1cc(Cl)ccc1-c1cc2ccccc2s1,93,107
O=Cc1c(-c2ccccc2[N+](=O)[O-])sc2ccccc12,78,116
COc1ccc(-c2sc3ccccc3c2C(=O)c2cc(OC)c(O)c(OC)c2)c([N+](=O)[O-])c1,95,125
Nc1ccccc1-c1cc2ccccc2s1,70,93
N#Cc1ccccc1-c1sc2ccccc2c1N1CCCCC1,100,99
c1ccc(-c2sc3ccccc3c2N2CCCCC2)cc1,81,99
CN(C)c1cccc(-c2sc3ccccc3c2CN)c1,84,134
N#Cc1c(-c2cccc(Cl)c2)sc2ccccc12,–,115
[O-][s+]1cc(N2CCCCC2)c2ccccc21 (centres undefined),101,110
O=Cc1ccc(Oc2csc3ccccc23)cc1,–,9
N#Cc1c(-c2ccccn2)sc2ccccc12,–,94
COC(=O)C(Cc1c(-c2ccc(C#N)cc2)sc2ccccc12)NCc1ccccc1 (centres undefined),–,115
COc1ccc(-c2sc3ccccc3c2C=O)cc1,99,37

SMILES,Activity [1] [%],Activity [2] [%]
N#Cc1ccccc1-c1sc2ccccc2c1C(=O)c1ccccc1,92,91
COc1ccc(-c2sc3ccccc3c2Oc2ccccc2)cc1,94,105
FC(F)(F)Cc1c(-c2cccnc2)sc2ccccc12,84,122
N#Cc1ccc(Oc2csc3ccccc23)cc1,85,87
COc1ccc(-c2sc3ccccc3c2C(=O)c2cc(OC)c(OC)c(OC)c2)c([N+](=O)[O-])c1,92,124
c1ccc(-c2cc3ccccc3s2)nc1,94,119
COc1c(-c2cnc3ccccc3c2)sc2ccccc12,86,64
COc1c(-c2ccccc2C#N)sc2ccccc12,79,57
N#Cc1sc2ccccc2c1-c1cccnc1,–,120
Oc1ccccc1N1CCN(c2csc3ccccc23)CC1,109,49
Cc1ccc(-c2cc3ccccc3s2)c(N)c1,93,107
NCc1ccc(Oc2csc3ccccc23)cc1,83,105
COc1csc2ccccc12,93,90
N#Cc1ccccc1-c1sc2ccccc2c1C#N,–,90
COc1ccc(Oc2c(-c3ccccc3C#N)sc3ccccc23)c(OC)c1OC,106,121
N#Cc1sc2ccccc2c1-c1ccc(C(F)(F)F)cc1,–,115
c1ccc(Oc2c(-c3ccccc3)sc3ccccc23)cc1,91,104
N#Cc1ccccc1-c1sc2ccccc2c1Oc1ccc(Cl)cc1,79,101
COc1ccc(-c2sc3ccccc3c2C(=O)c2ccccc2)c([N+](=O)[O-])c1,97,114
N#Cc1ccccc1-c1c(OCC(F)(F)F)sc2ccccc12,87,101
Cc1ccc(-c2cc3ccccc3s2)c([N+](=O)[O-])c1,97,127
NCc1c(-c2cccnc2)sc2ccccc12,111,105
COc1ccc(C(=O)c2c(-c3ccccc3[N+](=O)[O-])sc3ccccc23)cc1,101,107
c1ccc(Oc2csc3ccccc23)cc1,89,104
COc1ccc(C(=O)c2c(-c3ccc(OC)cc3)sc3ccccc23)cc1,108,70

SMILES,Activity [1] [%],Activity [2] [%]
N#Cc1c(-c2ccc3ccccc3c2)sc2ccccc12,99,18
COc1cc(-c2sc3ccccc3c2C#N)cc(OC)c1OC,91,88
COc1ccc(-c2sc3ccccc3c2OC)cc1,97,78
COc1ccc(-c2sc3ccccc3c2N2CCCCC2)cc1,91,106
COc1ccc(-c2sc3ccccc3c2C(=O)c2ccccc2OC)c([N+](=O)[O-])c1,111,117
O=[N+]([O-])c1ccccc1-c1cc2ccccc2s1,86,121
COc1cccc(-c2sc3ccccc3c2C#N)c1,–,97
COc1ccc(-c2sc3ccccc3c2CN)c(N)c1,103,103
Cc1ccccc1-c1sc2ccccc2c1C#N,85,5
N#Cc1ccccc1-c1sc2ccccc2c1C=O,79,110
COc1cccc(C(=O)c2c(-c3ccc(OC)cc3[N+](=O)[O-])sc3ccccc23)c1,100,116
COc1c(-c2cccnc2)sc2ccccc12,44,112
N#Cc1ccccc1-c1sc2ccccc2c1N1CCOCC1,93,107
CN(C)c1ccc(-c2sc3ccccc3c2C#N)cc1,83,82
COC(=O)/C(=C\c1c(-c2ccc(C#N)cc2)sc2ccccc12)NCc1ccccc1,–,108
O=Cc1c(-c2ccc(Cl)cc2)sc2ccccc12,–,9
COc1ccc(Oc2c[s+]([O-])c3ccccc23)cc1 (centres undefined),100,107
COc1ccccc1C(=O)c1c(-c2ccccc2[N+](=O)[O-])sc2ccccc12,98,92
N#Cc1c(-c2ccc(Cl)cc2)sc2ccccc12,–,69
FC(F)c1c(-c2ccccc2)sc2ccccc12,90,94
COc1ccc(-c2sc3ccccc3c2C#N)cc1,–,94
O=Cc1c(-c2cnc3ccccc3c2)sc2ccccc12,–,110
COC(=O)C(Cc1c(-c2ccc(C(F)(F)F)cc2)sc2ccccc12)NCc1ccccc1 (centres undefined),–,63
N#Cc1c(-c2cnc3ccccc3c2)sc2ccccc12,–,95
